Measured values as given in ChEMBL document CHEMBL1141409, “Structures, biogenesis, and biological activities of pyrano[4,3-c]isochromen-4-one derivatives from the Fungus Phellinus igniarius” (J Nat Prod, 2007).
pIC50: −log10 of the molar value.

Key:
A549 = assay: Cytotoxicity against human A549 cells; format: cell-based
HCT-8 = assay: Cytotoxicity against human HCT8 cells; format: cell-based
[1] = Cytotoxicity against human […] cells; format: cell-based
Liver microsomes = assay: Antioxidant activity assessed as inhibition of rat liver microsomal lipid peroxidation; format: functional, Microsome
[2] = Cytotoxicity against human Bel7402 cells; format: cell-based; settings: Bel-7402
[3] = biological target: T1, Tyrosine-protein phosphatase non-receptor type 1 (Homo sapiens, UniProt P18031); assay: Inhibition of human PTP1B
T1 sequence (P18031 whole entry): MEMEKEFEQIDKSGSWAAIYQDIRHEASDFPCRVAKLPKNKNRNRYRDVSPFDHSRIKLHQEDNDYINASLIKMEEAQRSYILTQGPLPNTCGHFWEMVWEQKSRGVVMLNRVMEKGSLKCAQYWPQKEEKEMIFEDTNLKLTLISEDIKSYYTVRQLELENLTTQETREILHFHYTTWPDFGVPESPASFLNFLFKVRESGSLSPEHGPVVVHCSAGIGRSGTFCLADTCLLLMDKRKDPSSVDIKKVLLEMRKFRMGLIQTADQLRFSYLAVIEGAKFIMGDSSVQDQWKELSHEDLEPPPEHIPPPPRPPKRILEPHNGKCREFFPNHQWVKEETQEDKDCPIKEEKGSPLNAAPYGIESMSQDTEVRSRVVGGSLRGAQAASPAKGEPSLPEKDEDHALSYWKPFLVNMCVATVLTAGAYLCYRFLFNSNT
Procedure, shortened: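 Recombinant GST-tagged human PTP1B, purified from bacterial pellets on a GST bead column. Substrate 3 mM p-NPP in HEPES buffer, pH 7.0. Compounds dissolved in DMSO, 10% DMSO final in all reactions. First screened at 10 µM for 10 min at 30 °C. Reaction started by adding enzyme and stopped with 1 M NaOH. End-point p-nitrophenol absorbance at 405 nm.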

Row | Structure (SMILES) | pIC50 (Liver microsomes) | pIC50 [3] | IC50 (A549) [µg/mL] | IC50 (HCT-8) [µg/mL] | IC50 [1] [µg/mL] | IC50 [2] [µg/mL] | pIC50 (A549) | pIC50 (HCT-8) | pIC50 [1] | pIC50 [2]
1 | O=c1oc2cc(-c3c(-c4ccc(O)c(O)c4)oc4cc(/C=C/c5ccc(O)c(O)c5)oc(=O)c34)oc(=O)c2c2cc(O)c(O)cc12 [PHELLIGRIDIN H] | 5.32 |  | > 10 | > 10 | > 10 | > 10 |  |  |  | 
2 | CC[C@@]1(O)C(=O)OCc2c1cc1n(c2=O)Cc2cc3c(CN(C)C)c(O)ccc3nc2-1 [TOPOTECAN] |  |  |  |  |  |  | 5.51 | 5.80 | 5.92 | 5.85
3 | CC1=CC(=O)[C@H](c2c(O)cc(/C=C/c3ccc(O)c(O)c3)oc2=O)[C@@H](c2ccc(O)c(O)c2)O1 [DAVALLIALACTONE] | 5.09 |  | > 10 | > 10 | > 10 | > 10 |  |  |  | 

Further lines, with some results ahead:

Row | pIC50 (Liver microsomes) | pIC50 [3] | Structure (SMILES) | IC50 (A549) [µg/mL] | IC50 (HCT-8) [µg/mL] | IC50 [1] [µg/mL] | IC50 [2] [µg/mL] | pIC50 (A549) | pIC50 (HCT-8) | pIC50 [1] | pIC50 [2]
4 | 5.43 | 5.52 | O=c1oc(/C=C/c2ccc(O)c(O)c2)cc(O)c1-c1cc(O)c(O)cc1/C=C/c1cc2oc(=O)c3cc(O)c(O)cc3c2c(=O)o1 [PHELLIGRIDIN I] | > 10 | > 10 | > 10 | > 10 |  |  |  | 
5 | 5.19 | < 5.00 | O=C(O)c1cc2oc(=O)c3cc(O)c(O)cc3c2c(=O)o1 [PHELLIGRIDIN J] |  |  |  |  | 5.38 | 5.08 | 5.14 | 5.04
